Reference: ChEMBL document CHEMBL1158765, “Cyclic peroxides derived from the marine sponge Plakortis simplex” (J Nat Prod, 2005)
Converted amounts (≈) assume the structure as drawn.

Key:
Type in all cases: functional, cell-based
[1] = Antitumor activity against human RXF 486L cells
Summary of the method: (§1)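 Human tumor cell lines derived from patient tumors grown subcutaneously in NMRI nu/nu mice, cultured as monolayers and exposed to test compounds. Surviving cells were stained with a fluorescent dye. Doubling times 24-35 h. IC50 taken from concentration-dependent T/C values. Where not reached within the test range, IC extrapolated by linear regression if within 3-fold of the highest concentration.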

[2] = Antitumor activity against human MEXF 642NL cells; summary of the method: as §1
[3] = Antitumor activity against human GXF251L cells; conditions: GXF 251L; summary of the method: as §1
[4] = Antitumor activity against human LXF 529L cells; summary of the method: as §1
[5] = Antitumor activity against human UXF 1138L cells; summary of the method: as §1
[6] = Antitumor activity against human MAXF 401NL cells; summary of the method: as §1

Compound	IC50 [1] [µg/mL]	IC50 [2] [µg/mL]	IC50 [3] [µg/mL]	IC50 [4] [µg/mL]	IC50 [5] [µg/mL]	IC50 [6] [µg/mL]
CCCCCC[C@@]1(CC)C=C(CC)[C@@H](CC(=O)OC)OO1 (relative stereo)	14.1 (≈ 47.2 µM)	7.2 (≈ 24.1 µM)	8.3 (≈ 27.8 µM)	7.7 (≈ 25.8 µM)	14.4 (≈ 48.3 µM)	
CCCCC[C@@]1(CC)C=C(CC)[C@@H](CC(=O)OC)OO1 (relative stereo)	> 10	> 10	> 10	> 10	> 10	> 10
